The subject of data set [1] is L1210. The experiment in a line: Inhibition of RNA synthesis in mouse L1210 cells assessed as [3H]-uridine incorporation preincubated for 3 hrs before [3H]-uridine addition measured after 1 hr by scintillation spectrometric analysis. The data set is classed as functional. The conditions noted are these: read-out: ED50 (the source's name). The gist of the method: (§1)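 L1210 cell assay run by a previously described method. Compounds were dissolved in Me2SO and diluted in growth medium to a final 1% Me2SO. The value reported is ED50.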

For data set [2], the system named is Calf thymus DNA. The experiment in a line: Binding affinity to calf thymus DNA at 10:1 DNA to drug molar ratio by circular dichroism spectroscopic analysis. The conditions noted are these: Bos taurus. The format is nucleic-acid assay. A general note: Circular dichroism is the unequal absorption of left and right circularly polarised light.
The subject of data set [3] is L1210. Description: Inhibition of DNA synthesis in mouse L1210 cells assessed as [3H]-thymidine incorporation preincubated for 3 hrs before [3H]-thymidine addition measured after 1 hr by scintillation spectrometric analysis. The format is functional. The conditions noted are these: read-out: ED50 (the source's name). The procedure, abridged: as §1
On the technique in general: Dividing cells build labelled thymidine or BrdU into new DNA.

In data set [4] the test system is Calf thymus DNA. The experiment in a line: Binding affinity to calf thymus DNA assessed as change in melting temperature at 5.2 X 10^-6 M by thermal denaturation assay. The format is nucleic-acid assay. The conditions noted are these: Bos taurus. The procedure, abridged:
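Calf thymus DNA filtered, concentration set by A259 (ε 6800). Drug in Me2SO diluted into 0.01 M phosphate pH 7.0. Final: drug 5.2×10⁻⁶ M, DNA 5.2×10⁻⁵ M (P), EDTA 1×10⁻⁵ M, 5% Me2SO. Equilibrated at 50 °C, then heated at 18 °C/h while absorbance was recorded. Tm corrected for volume expansion, temperature lag and baseline. ΔTm = Tm(complex) − Tm(DNA).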

A further data set concerns Escherichia coli. The experiment in a line: Induction of Escherichia coli omega enzyme-mediated relaxation of Escherichia coli (RR1) pBR313 closed circular DNA at 40 X 10^-12 mol preincubated for 10 mins followed by enzyme-addition measured after 30 mins by agarose gel electrophoretic analysis. The procedure, abridged:
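Plasmid pBR313 was isolated from E. coli RR1 cleared lysate by agarose A50 gel filtration. 1.10 μg DNA in 80 mM potassium phosphate pH 7.6, 3 mM MgCl2, 1 mM EDTA was preincubated with drug (40×10⁻¹² mol) for 10 min at 37 °C. About 300 units of ω enzyme were added for 30 min. The reaction was stopped with EDTA and phenol/chloroform extracted. Read-out was 0.7% agarose slab gel electrophoresis with ethidium staining, compared with ethidium bromide.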

Data set [5] has as its system P388. Description: Antitumor activity against mouse P388 cells allografted in mouse assessed as increase in life span at 0.108 mg/kg administered qd on day 1, 5 and 9 relative to control. The data set is classed as functional. The conditions noted are these: P388, 24 h. The procedure, abridged:
(§2)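 In vivo testing in tumour-bearing mice was run by the NCI Division of Cancer Treatment. Drug was given on a QD 1, 5, 9 schedule, and 15 mg/kg was the highest dose tested. Toxicity was judged by weight loss of treated animals. Activity is expressed as % increase in life-span (ILS) over untreated tumour-bearing controls.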

Data set [6] has as its system P388. Description: Antitumor activity against mouse P388 cells allografted in mouse assessed as increase in life span at 1.94 mg/kg administered qd on day 1, 5 and 9 relative to control. The format is functional. The conditions noted are these: P388, 24 h. The gist of the method:
as §2

The subject of the next data set is Mus musculus. Description: Toxicity in mouse allografted with mouse P388 cells assessed as weight loss at 1.94 to 15 mg/kg administered qd on day 1, 5 and 9. The format is organism-based. The arrangement: dose 1.94-15 mg/kg. The gist of the method: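 Mice were dosed on a QD 1, 5, 9 schedule at doses up to 15 mg/kg. Toxicity was judged by weight loss of treated animals.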

Data set [7] relates to Calf thymus DNA. The experiment in a line: Binding affinity to calf thymus DNA by NMR spectroscopic analysis. The conditions noted are these: Bos taurus. The data set is classed as nucleic-acid assay.
The subject of data set [8] is P388. Description: Antitumor activity against mouse P388 cells allografted in mouse assessed as increase in life span at 15 mg/kg administered qd on day 1, 5 and 9 relative to control. The format is functional. The conditions noted are these: P388, 24 h. The gist of the method: as §2

6 compounds from ChEMBL document CHEMBL3272214, “2-Deaminoactinomycin D, synthesis and interaction with deoxyribonucleic acid” (J Med Chem, 1977) can be followed below.

Activity calls are given as the source filed them. The rule behind the calls is not given here. *1 amine or outer side, *2 acyl side, *3 side chain or, on linkers, in order; H or OH if unused. Where a SMILES comes first, the peptide text is derived from it. Bridges are numbered along the chain shown (N, C = ends). Roman numbers before positions name the chains, in order. [ ]: non-standard residue; d: D form. Actinocin(1to9) = Cc1c2oc3c(C)ccc(C(=O)[*:2])c3nc-2c(C(=O)[*:1])c(N)c1=O; NMeV = CN[C@H](C(=O)O)C(C)C; Sar = CNCC(=O)O Bounds are passed on as bounds.

As a reminder, the ΔTm is the shift of the melting midpoint relative to a reference. The term ILS denotes the gain in survival time of treated over control animals, in per cent.

As to `Cc1c2oc3c(C)ccc(C(=O)N[C@@H]4C(=O)N[C@H](C(C)C)C(=O)N5CCC[C@H]5C(=O)N(C)CC(=O)N(C)[C@@H](C(C)C)C(=O)O[C@@H]4C)c3nc-2c(C(=O)N[C@@H]2C(=O)N[C@H](C(C)C)C(=O)N3CCC[C@H]3C(=O)N(C)CC(=O)N(C)[C@@H](C(C)C)C(=O)O[C@@H]2C)c(Cl)c1=O`, the EC50 in the data set on L1210 [1] worked out at 13 µM; in the data set with L1210 [3], 86 µM. Moreover, the outcome in the data set on Calf thymus DNA [2] and with Escherichia coli was Active. Moreover, the ΔTm in the data set with Calf thymus DNA [4] was determined as 1.6 °C.

For the compound `COc1cccc2c1C(=O)c1c(O)c3c(c(O)c1C2=O)C[C@@](O)(C(C)=O)C[C@@H]3O[C@H]1C[C@H](N)[C@H](O)[C@H](C)O1`, in the data set with Escherichia coli, the outcome was Active.

Consider `Cc1c2oc3c(C)ccc(C(=O)N[C@@H]4C(=O)N[C@H](C(C)C)C(=O)N5CCC[C@H]5C(=O)N(C)CC(=O)N(C)[C@@H](C(C)C)C(=O)O[C@@H]4C)c3nc-2c(C(=O)N[C@@H]2C(=O)N[C@H](C(C)C)C(=O)N3CCC[C@H]3C(=O)N(C)CC(=O)N(C)[C@@H](C(C)C)C(=O)O[C@@H]2C)c(N)c1=O` [DACTINOMYCIN] (I: T[dV]P[Sar][NMeV] / II: T[dV]P[Sar][NMeV]; ester I:1-I:C, II:1-II:C; linker I:N-II:N via Actinocin(1to9)), for which the EC50 was 0.009 µM in the data set with L1210 [1] and 0.4 µM in the data set on L1210 [3]. Besides, the ΔTm in the data set on Calf thymus DNA [4] came out at 7.1 °C. Further, the outcome with Escherichia coli was Active. In addition, in the data set with P388 [5], the ILS at 0.108 mg/kg stood at 100%.

On to `Cc1c2oc3c(C)ccc(C(=O)N[C@@H]4C(=O)N[C@H](C(C)C)C(=O)N5CCC[C@H]5C(=O)N(C)CC(=O)N(C)[C@@H](C(C)C)C(=O)O[C@@H]4C)c3nc-2c(C(=O)N[C@@H]2C(=O)N[C@H](C(C)C)C(=O)N3CCC[C@H]3C(=O)N(C)CC(=O)N(C)[C@@H](C(C)C)C(=O)O[C@@H]2C)cc1=O`, for which the EC50 with L1210 [1] amounted to 0.7 µM; in the data set with L1210 [3] it was 63 µM. Also, the increase in lifespan (ILS) at 1.94 mg/kg in the data set on P388 [6] was determined as 46%. For the same compound, the result with Calf thymus DNA [2], with Calf thymus DNA [7] and in the data set on Escherichia coli was Active. Further, the Activity result with Mus musculus is reported as “Non-toxic”. Moreover, in the data set with P388 [8], the ILS at 15 mg/kg came out at 92%. In addition, in the data set on Calf thymus DNA [4], the thermal shift (ΔTm) turned out to be 9.9 °C.

`CC[n+]1c(-c2ccccc2)c2cc(N)ccc2c2ccc(N)cc21`: the outcome with Escherichia coli was Active.

On to `Cc1c2oc3c(C)ccc(C(=O)N[C@@H]4C(=O)N[C@H](C(C)C)C(=O)N5CCC[C@H]5C(=O)N(C)CC(=O)N(C)[C@@H](C(C)C)C(=O)O[C@@H]4C)c3nc-2c(C(=O)N[C@@H]2C(=O)N[C@H](C(C)C)C(=O)N3CCC[C@H]3C(=O)N(C)CC(=O)N(C)[C@@H](C(C)C)C(=O)O[C@@H]2C)c(O)c1=O`, for which the EC50 in the data set on L1210 [1] is 24 µM; in the data set on L1210 [3] it was more than 100 µM. Moreover, the ΔTm with Calf thymus DNA [4] is 0 °C.
